Measured values from ChEMBL document CHEMBL1268856, “The tomato saponin, esculeoside A” (J Nat Prod, 2010).
Active and inactive are the calls of the source. The calls are words filed in the database; no cut-off is given here.

How the values were obtained:
[1] = system: Mus musculus; assay: Antihyperlipidemic in apoE deficient mouse assessed as reduction in LDL cholesterol level at 100 mg/kg qd after 90 hrs; format: functional; set-up: scale not given: the % may be the effect or the level left; conditions: in the assay text read “after 90 days” for “after 90 hrs”
In short: (§1)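 ApoE-deficient mice were fed diets with or without compound (100 mg/kg/day) for 90 days, n = 10 per group. Plasma total cholesterol, LDL cholesterol and triglyceride were then measured. Data are means ± SD.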

[2] = system: MDM; assay: Antihyperlipidemic activity in human MDM cell assessed as inhibition of acetule-LDL-induced cholesterol ester accumulation after 24 hrs; format: functional, cell-based
In short: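 Human monocyte-derived macrophages were incubated 24 h with 50 µg/mL acetyl-LDL plus 0.1 mM [3H]oleate conjugated to BSA, with or without compound. [3H]cholesteryl ester was separated by TLC and counted by radioscanner. Three independent experiments; means ± SD.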

[3] = system: Mus musculus; assay: Antihyperlipidemic in apoE deficient mouse assessed as reduction in triglyceride level at 100 mg/kg qd after 90 hrs; format: functional; set-up: scale not given: the % may be the effect or the level left; conditions: in the assay text read “after 90 days” for “after 90 hrs”; in short: as §1
[4] = Cytotoxicity against human MDM cells at 100 uM; format: cell-based
[5] = system: Mus musculus; assay: Antiatherogenesis in apoE deficient mouse assessed as reduction in aortic lesions at 100 mg/kg qd; format: functional, Aorta; set-up: scale not given: the % may be the effect or the level left
In short: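 ApoE-deficient mice given diet with or without compound at 100 mg/kg/day for 90 days, n = 10 per group. Aortic sinus cross sections stained with oil red O and viewed at ×200. Cross-sectional lesion area was quantified and compared with untreated controls.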

[6] = system: Mus musculus; assay: Antihyperlipidemic in apoE deficient mouse assessed as reduction in total cholesterol level at 100 mg/kg qd after 90 hrs; format: functional; set-up: scale not given: the % may be the effect or the level left; conditions: in the assay text read “after 90 days” for “after 90 hrs”; in short: as §1
[7] = molecular target: T1, Sterol O-acyltransferase 2 (Homo sapiens) (UniProt O75908); assay: Inhibition of human ACAT2 expressed in CHO cells assessed as inhibition of [3H]oleate-induced cholesterol ester accumulation; format: cell-based
T1 sequence (whole entry): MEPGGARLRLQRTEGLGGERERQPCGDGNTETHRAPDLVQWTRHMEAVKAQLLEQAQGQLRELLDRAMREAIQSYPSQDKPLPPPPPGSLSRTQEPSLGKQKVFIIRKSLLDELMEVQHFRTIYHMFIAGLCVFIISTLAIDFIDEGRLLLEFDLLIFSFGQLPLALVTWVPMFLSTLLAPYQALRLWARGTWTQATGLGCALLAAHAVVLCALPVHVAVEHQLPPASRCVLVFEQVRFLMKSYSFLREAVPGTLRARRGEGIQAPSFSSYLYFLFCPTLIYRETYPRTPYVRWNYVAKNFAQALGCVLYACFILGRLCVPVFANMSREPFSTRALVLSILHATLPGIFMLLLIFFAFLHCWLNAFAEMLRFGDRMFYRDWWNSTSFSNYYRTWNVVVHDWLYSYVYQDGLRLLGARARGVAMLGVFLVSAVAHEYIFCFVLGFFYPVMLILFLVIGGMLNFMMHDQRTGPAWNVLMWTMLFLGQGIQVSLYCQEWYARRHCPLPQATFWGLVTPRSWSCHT
In short: (§2)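 CHO cells overexpressing human ACAT-1 or ACAT-2 were incubated 24 h in medium with 10% fetal calf serum, 0.1 mM [3H]oleate-BSA and the indicated compound concentrations. [3H]cholesteryl ester was separated by TLC and radioactivity measured. Repeated three times.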

[8] = system: MDM; assay: Antihyperlipidemic activity in human MDM cell assessed as inhibition of acetule-LDL-induced cholesterol ester accumulation after 5 hrs; format: functional, cell-based
[9] = molecular target: T2, Sterol O-acyltransferase 1 (Homo sapiens) (UniProt P35610); assay: Inhibition of human ACAT1 expressed in CHO cells assessed as inhibition of [3H]oleate-induced cholesterol ester accumulation; format: cell-based; in short: as §2
T2 sequence (whole entry): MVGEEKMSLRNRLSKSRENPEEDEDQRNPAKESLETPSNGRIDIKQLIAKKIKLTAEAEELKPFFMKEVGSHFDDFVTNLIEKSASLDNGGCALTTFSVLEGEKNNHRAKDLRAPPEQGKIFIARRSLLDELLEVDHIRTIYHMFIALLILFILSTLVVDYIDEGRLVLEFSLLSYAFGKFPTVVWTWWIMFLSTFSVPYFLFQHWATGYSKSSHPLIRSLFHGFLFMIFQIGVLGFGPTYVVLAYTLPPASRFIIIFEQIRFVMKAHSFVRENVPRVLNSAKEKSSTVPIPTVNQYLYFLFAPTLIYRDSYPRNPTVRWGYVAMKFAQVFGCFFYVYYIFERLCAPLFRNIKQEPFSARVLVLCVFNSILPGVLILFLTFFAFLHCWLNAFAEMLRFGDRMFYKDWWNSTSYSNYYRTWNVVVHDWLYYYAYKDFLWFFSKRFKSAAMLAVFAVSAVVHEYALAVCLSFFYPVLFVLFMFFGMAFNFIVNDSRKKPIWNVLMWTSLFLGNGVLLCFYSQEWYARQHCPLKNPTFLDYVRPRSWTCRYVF

Row | Activity [7] | Activity [9] | SMILES | Activity [1] [%] | Activity [2] | Activity [3] [%] | Activity [4] | Activity [5] [%] | Activity [6] [%] | Activity [8]
1 | – | – | CC(=O)O[C@H]1C[C@H](CO[C@@H]2O[C@H](CO)[C@@H](O)[C@H](O)[C@H]2O)CN[C@@]12O[C@H]1C[C@H]3[C@@H]4CC[C@H]5C[C@@H](O[C@@H]6O[C@H](CO)[C@H](O[C@@H]7O[C@H](CO)[C@@H](O)[C@H](O[C@@H]8OC[C@@H](O)[C@H](O)[C@H]8O)[C@H]7O[C@H]7O[C@H](CO)[C@@H](O)[C@H](O)[C@H]7O)[C@H](O)[C@H]6O)CC[C@]5(C)[C@H]4CC[C@]3(C)[C@H]1[C@H]2C [ESCULEOSIDE A] | 25 | Active | 45 | Non-toxic | 52 | 25 | –
2 | Dose-dependent effect | Dose-dependent effect | C[C@@H]1[C@H]2[C@H](C[C@H]3[C@@H]4CC[C@H]5C[C@@H](O)CC[C@]5(C)[C@H]4CC[C@]23C)O[C@@]12NC[C@@H](CO)C[C@@H]2O | – | Active | – | – | – | – | Dose-dependent effect
